The source made the active and inactive calls. The rule behind the calls is not given here.
Tests used:
[1] = tested on: Trypanosoma brucei brucei; assay: Antitrypanosomal activity against suramin-sensitive Trypanosoma brucei brucei Squib 427 after 72 hrs by resazurin dye-based fluorimetric analysis; type: functional, organism-based; settings: Squib 427, 72 h
Trypanosoma cruzi = assay: Antitrypanosomal activity against nifurtimox-sensitive Trypanosoma cruzi Tulahuen CL2 infected in human MRC5 SV2 cells assessed as reduction in parasite burden after 168 hrs by CPRG and Nonidet based spectrophotometric analysis; type: functional, organism-based; settings: Tulahuen CL2, MRC-5 SV2, 168 h
Leishmania infantum = assay: Antileishmanial activity against Leishmania infantum MHOM/MA (BE)/67 amastigotes infected in primary peritoneal mouse macrophages after 120 hrs by giemsa staining-based microscopic analysis; type: functional, organism-based; settings: MHOM/MA (BE)/67, 120 h
Plasmodium falciparum = assay: Antiplasmodial activity against chloroquine-resistant Plasmodium falciparum K1 infected in human erythrocytes after 72 hrs by Malstat reagent-based spectrophotometric analysis; type: functional, organism-based; settings: K1, 72 h
[2] = Drug metabolism in mouse liver microsomes assessed as CYP450 mediated compound […] by measuring parent compound remaining at 5 uM after 15 mins in presence of NADPH by UPLC/MS/ESI analysis; type: ADME; settings: read-out: Stability
[3] = Drug metabolism in mouse liver microsomes assessed as CYP450 mediated compound […] by measuring parent compound remaining at 5 uM after 30 mins in presence of NADPH by UPLC/MS/ESI analysis; type: ADME; settings: read-out: Stability
[4] = Drug metabolism in mouse liver microsomes assessed as CYP450 mediated compound […] by measuring parent compound remaining at 5 uM after 60 mins in presence of NADPH by UPLC/MS/ESI analysis; type: ADME; settings: read-out: Stability
[5] = Drug metabolism in human liver microsomes assessed as CYP450 mediated compound […] by measuring parent compound remaining at 5 uM after 15 mins in presence of NADPH by UPLC/MS/ESI analysis; type: ADME; settings: read-out: Stability
[6] = Drug metabolism in human liver microsomes assessed as UGT mediated compound […] by measuring parent compound remaining at 5 uM after 15 mins in presence of UDPGA by UPLC/MS/ESI analysis; type: ADME; settings: read-out: Stability
[7] = Drug metabolism in human liver microsomes assessed as UGT mediated compound […] by measuring parent compound remaining at 5 uM after 30 mins in presence of UDPGA by UPLC/MS/ESI analysis; type: ADME; settings: read-out: Stability
[8] = tested on: Trypanosoma brucei brucei; assay: Antitrypanosomal activity against Trypanosoma brucei brucei Squib 427 infected in Swiss mouse assessed as mouse survival at 25 mg/kg, po bid for 5 days and measured on day 14 post infection; type: functional, organism-based
In short: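 Acute T. b. brucei mouse infection model. Dosing was PO or IP at 10–50 mg/kg, once (SID) or twice (BID) daily for 5 days after infection, with 3 mice per group. […] Read-outs were mean survival time and survivors on day 14 post infection.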

[9] = tested on: Trypanosoma brucei brucei; assay: Antitrypanosomal activity against Trypanosoma brucei brucei Squib 427 infected in Swiss mouse assessed as mean survival days at 50 mg/kg, po bid for 5 days; type: functional
In short: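 Acute mouse infection model with T. b. brucei. Dosing ran for 5 days after infection, orally or intraperitoneally, once or twice daily. Groups were 3 mice each, with vehicle-treated infected controls. The read-out was mean survival time in days, plus the number of survivors on day 14 post-infection.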

[10] = tested on: Trypanosoma brucei brucei; assay: Antitrypanosomal activity against Trypanosoma brucei brucei Squib 427 infected in Swiss mouse at 50 mg/kg, po administered as single dose after 24 hrs; type: functional, organism-based; settings: Squib 427, 24 h
[11] = Drug metabolism in human plasma assessed as parent compound remaining after 15 mins by UPLC/MS/ESI analysis; type: ADME, cell-free; settings: read-out: Stability
[12] = Drug metabolism in human plasma assessed as parent compound remaining after 60 mins by UPLC/MS/ESI analysis; type: ADME, cell-free; settings: read-out: Stability
[13] = Drug level in Swiss mouse blood infected with Trypanosoma brucei brucei Squib 427 at 50 mg/kg, po bid for 5 days measured after 0.5 hrs after last dose by UPLC/MS/ESI analysis; type: ADME, organism-based; settings: whole blood, read-out: Drug uptake
[14] = Drug level in Swiss mouse blood infected with Trypanosoma brucei brucei Squib 427 at 50 mg/kg, po bid for 5 days measured after 2 hrs after last dose by UPLC/MS/ESI analysis; type: ADME, organism-based; settings: whole blood, read-out: Drug uptake
[15] = Drug level in Swiss mouse blood infected with Trypanosoma brucei brucei Squib 427 at 50 mg/kg, po bid for 5 days measured after 4 hrs after last dose by UPLC/MS/ESI analysis; type: ADME, organism-based; settings: whole blood, read-out: Drug uptake
[16] = Drug level in Swiss mouse blood infected with Trypanosoma brucei brucei Squib 427 at 25 mg/kg, po bid for 5 days measured after 1 hr after last dose by UPLC/MS/ESI analysis; type: ADME, organism-based; settings: whole blood, read-out: Drug uptake
[17] = Drug uptake in Swiss mouse blood at 50 mg/kg, po administered as single dose after 24 hrs by UPLC/MS/ESI analysis; type: ADME, organism-based; settings: whole blood, read-out: Drug uptake
In short: (§1)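 Mice were given the compound orally as a single dose of either 25 or 50 mg/kg, one group per dose. Plasma concentrations were followed over time up to 24 h, and the pharmacokinetic parameters were derived from the concentration-time profile.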

[18] = Drug uptake in Swiss mouse blood at 25 mg/kg, po administered as single dose after 0.5 hrs by UPLC/MS/ESI analysis; type: ADME, organism-based; settings: whole blood, read-out: Drug uptake; in short: as §1
[19] = Drug uptake in Swiss mouse blood at 25 mg/kg, po administered as single dose after 1 hr by UPLC/MS/ESI analysis; type: ADME, organism-based; settings: whole blood, read-out: Drug uptake; in short: as §1
[20] = Tmax in Swiss mouse infected with Trypanosoma brucei brucei Squib 427 at 50 mg/kg, po bid for 5 days after 24 hrs by UPLC/MS/ESI analysis; type: ADME, organism-based; settings: in vivo
[21] = Cmax in Swiss mouse infected with Trypanosoma brucei brucei Squib 427 at 50 mg/kg, po bid for 5 days after 24 hrs by UPLC/MS/ESI analysis; type: ADME, organism-based; set-up: dose 50 mg/kg, route oral; settings: in vivo
[22] = AUC (0 to >4 hrs) in Swiss mouse infected with Trypanosoma brucei brucei Squib 427 at 50 mg/kg, po bid for 5 days by UPLC/MS/ESI analysis; type: ADME, organism-based; settings: in vivo
[23] = Cmax in Swiss mouse infected with Trypanosoma brucei brucei Squib 427 at 25 mg/kg, po administered as single dose after 24 hrs by UPLC/MS/ESI analysis; type: ADME, organism-based; set-up: dose 25 mg/kg, route oral; settings: in vivo
[24] = Half life in Swiss mouse infected with Trypanosoma brucei brucei Squib 427 at 25 mg/kg, po administered as single dose after 24 hrs by UPLC/MS/ESI analysis; type: ADME, organism-based; settings: in vivo
[25] = Clearance in Swiss mouse infected with Trypanosoma brucei brucei Squib 427 at 25 mg/kg, po administered as single dose after 24 hrs by UPLC/MS/ESI analysis; type: ADME, organism-based; settings: in vivo
Mus musculus = assay: Apparent volume of distribution in Swiss mouse at 25 mg/kg, po administered as single dose after 24 hrs by UPLC/MS/ESI analysis; type: ADME, organism-based; settings: in vivo
In short: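 Mice in groups received one oral dose of 25 or 50 mg/kg. Plasma concentrations were followed over time up to 24 h, and PK parameters including T1/2 were derived from the concentration–time profile.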

[26] = Protein binding in 10% FBS in Trypanosoma brucei culture medium assessed as drug recovery at 2 uM after 6 hrs by equilibrium dialysis and LC-MS analysis; type: ADME, cell-free, Bos taurus, Serum; settings: cattle, read-out: Drug recovery
[27] = Protein binding in 10% FBS in Trypanosoma brucei culture medium at 10 uM after 6 hrs by equilibrium dialysis and LC-MS analysis; type: ADME, cell-free, Bos taurus, Serum; settings: cattle, read-out: PB
[28] = Protein binding in 10% FBS in Trypanosoma brucei culture medium assessed as drug recovery at 10 uM after 6 hrs by equilibrium dialysis and LC-MS analysis; type: ADME, cell-free, Bos taurus, Serum; settings: cattle, read-out: Drug recovery

In the case of `Nc1nc(Nc2ccc(F)cc2)nc(Oc2ccc(F)cc2)n1`, the IC50 [1] is reported as 600 nM, the IC50 (Trypanosoma cruzi) is reported as over 64000 nM and the IC50 (Leishmania infantum) is reported as over 64000 nM. It also gave an IC50 (Plasmodium falciparum) of over 64000 nM, a remaining at 0.25 h, 5 µM [2] of 76% and a remaining at 0.5 h, 5 µM [3] of 80%. The remaining at 1 h, 5 µM [4] was 74%, the remaining at 0.25 h, 5 µM [5] was 93% and the remaining at 0.25 h, 5 µM [6] was 107%. The remaining at 0.5 h, 5 µM [7] was 97%, the Activity [8] was “inactive” and the MST [9] was 5.7 days. The IC50 [10] was 630 nM, the remaining at 0.25 h [11] was 80% and the remaining at 1 h [12] was 88%. For the same compound, the concentration at 0.5 h [13] was 2870 ng/mL, the concentration at 2 h [14] was 2840 ng/mL and the concentration at 4 h [15] was 800 ng/mL. The concentration at 1 h [16] was 2410 ng/mL, the concentration at 24 h [17] was 150 ng/mL and the concentration at 0.5 h [18] was 842 ng/mL. The concentration at 1 h [19] was 1180 ng/mL, the Tmax [20] was 1.3 h and the Cmax [21] was 3830 ng/mL. The AUC [22] was 9350 ng·h/mL, the Cmax [23] was 2690 ng/mL and the half-life [24] was 0.85 h. It also gave a CL/F [25] of 176 mL/min, a Vz (Mus musculus) of 26.7 L and a recovery at 6 h, 2 µM [26] of 96.1%. The fraction unbound at 6 h, 10 µM [27] was 0.498 and the recovery at 6 h, 10 µM [28] was 71.1%.
